In brackets after ≈: the same amount, converted by molar mass.

Data set [1] deals with 786-0. As to the kind of experiment: Antiproliferative activity against human 786-0 cells after 48 hrs by sulforhodamine B assay. The data set is classed as functional. To be noted: 786-0, 48 h. The method, boiled down:
(§1)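 Tumor cells grown in RPMI 1640 with 5% fetal bovine serum, with penicillin/streptomycin in experimental cultures. Exposed in 96-well plates to samples in DMSO/RPMI at 0.25, 2.5, 25 and 250 µg/mL, 37 °C, 5% CO2, 48 h. Fixed with 50% trichloroacetic acid before (T0) and after treatment, protein stained with sulforhodamine B and read at 540 nm. GI50, TGI and LC50 in µg/mL from dose-response curves by non-linear regression.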

The test system of data set [2] is NCI/ADR-RES. Briefly: Antiproliferative activity against human NCI/ADR-RES cells assessed as tumor growth inhibition after 48 hrs by sulforhodamine B assay. The data set is classed as functional. In outline: as §1
On the technique in general: The SRB assay estimates cell density from bound dye.

Data set [3] concerns MCF7. Briefly: Antiproliferative activity against human MCF7 cells assessed as tumor growth inhibition after 48 hrs by sulforhodamine B assay. The class given is functional. To be noted: MCF7, 48 h. In outline:
as §1

The nature of data set [4]: Antiproliferative activity against human OVCAR3 cells assessed as tumor growth inhibition after 48 hrs by sulforhodamine B assay. The data set is classed as functional. To be noted: OVCAR-3, 48 h. In outline: as §1
The subject of data set [5] is NCI/ADR-RES. Briefly: Antiproliferative activity against human NCI/ADR-RES cells after 48 hrs by sulforhodamine B assay. The data set is classed as functional. The method, boiled down:
as §1

Data set [6] can be described thus: Antiproliferative activity against human PC3 cells assessed as tumor growth inhibition after 48 hrs by sulforhodamine B assay. The class given is functional. As to conditions: PC-3, 48 h. The method, boiled down: as §1
Data set [7] concerns NCI-H460. As to the kind of experiment: Antiproliferative activity against human NCI-H460 cells assessed as tumor growth inhibition after 48 hrs by sulforhodamine B assay. The data set is classed as functional. As to conditions: NCI-H460, 48 h. In outline: as §1
Data set [8] concerns U-251. As to the kind of experiment: Antiproliferative activity against human U251 cells after 48 hrs by sulforhodamine B assay. The class given is functional. To be noted: U-251, 48 h. The method, boiled down:
as §1

For data set [9], the system named is U-251. Briefly: Antiproliferative activity against human U251 cells assessed as tumor growth inhibition after 48 hrs by sulforhodamine B assay. The data set is classed as functional. To be noted: U-251, 48 h. The method, boiled down:
as §1

The subject of data set [10] is MCF7. As to the kind of experiment: Antiproliferative activity against human MCF7 cells after 48 hrs by sulforhodamine B assay. As to conditions: MCF7, 48 h. The class given is functional. In outline: as §1
The nature of data set [11]: Antiproliferative activity against human PC3 cells after 48 hrs by sulforhodamine B assay. As to conditions: PC-3, 48 h. The class given is functional. The method, boiled down:
as §1

Data set [12] relates to HaCaT. As to the kind of experiment: Cytotoxicity against human HaCaT cells assessed as tumor growth inhibition after 48 hrs by sulforhodamine B assay. The class given is cell-based. The method, boiled down:
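Non-tumor lines (human HaCaT keratinocytes; Vero) in RPMI 1640 with 5% FBS, with penicillin/streptomycin added to experimental cultures. 48 h exposure at 0.25–250 µg/mL (DMSO/RPMI), 37 °C, 5% CO2. TCA fixation at time zero and at end, sulforhodamine B protein stain, absorbance 540 nm. TGI (total growth inhibition) from non-linear regression of the dose-response curve.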

For data set [13], the system named is HaCaT. As to the kind of experiment: Cytotoxicity against human HaCaT cells after 48 hrs by sulforhodamine B assay. The data set is classed as cell-based.
In data set [14] the test system is 786-0. As to the kind of experiment: Antiproliferative activity against human 786-0 cells assessed as tumor growth inhibition after 48 hrs by sulforhodamine B assay. The class given is functional. As to conditions: 786-0, 48 h. In outline: as §1
A short description of data set [15]: Antiproliferative activity against human OVCAR3 cells after 48 hrs by sulforhodamine B assay. As to conditions: OVCAR-3, 48 h. The class given is functional. In outline:
as §1

Data set [16] has as its system NCI-H460. Briefly: Antiproliferative activity against human NCI-H460 cells after 48 hrs by sulforhodamine B assay. The class given is functional. To be noted: NCI-H460, 48 h. The method, boiled down: as §1

Broadly, the GI50 is the concentration at which growth is held to half of that of the control. A higher GI50 goes with lower sensitivity of the cells. As usually defined, the TGI is the concentration at which net growth stops. As a reminder, the LC50 is the concentration lethal to half of the exposed cells or organisms. Read a high LC50 as a less lethal substance. As to `CCCCCC[C@@H](O)C/C=C\CCCCCCCC(=O)NCc1ccccc1`, the GI50 in the data set on 786-0 [1] was 32.3 mg/L (≈ 83.3 µM); in the data set with NCI/ADR-RES [5], 8.6 mg/L (≈ 22.2 µM); in the data set on U-251 [8], 8.6 mg/L (≈ 22.2 µM); in the data set with MCF7 [10] it was 37.8 mg/L (≈ 97.5 µM); in data set [11], 123 mg/L (≈ 316 µM); in [15], 31.6 mg/L (≈ 81.5 µM). The compound further yielded a GI50 with NCI-H460 [16] of 32.3 mg/L (≈ 83.3 µM). Further, the total growth inhibition concentration (TGI) is 46.6 mg/L (≈ 120 µM) with NCI/ADR-RES [2]; 104 mg/L (≈ 270 µM) in the data set on MCF7 [3]; 86 mg/L (≈ 222 µM) in data set [4]; 123 mg/L (≈ 316 µM) in data set [6]; 179 mg/L (≈ 461 µM) with NCI-H460 [7]; 47.5 mg/L (≈ 123 µM) with U-251 [9]. Besides, the TGI in the data set with HaCaT [12] was 66.5 mg/L (≈ 172 µM); in the data set with 786-0 [14] it was 71.5 mg/L (≈ 184 µM). This compound also showed an LC50 in the data set on HaCaT [13] of 30.8 mg/L (≈ 79.5 µM).

Consider `CCCCCCCC/C=C/CCCCCCCC(=O)N[C@@H](C)c1ccccc1`, for which the TGI (with NCI/ADR-RES [2]; with MCF7 [3]; in data set [4]; in data set [6]; with NCI-H460 [7]; in the data set on U-251 [9]) was above 250 mg/L throughout. For the same compound, the TGI in the data set on HaCaT [12] and in the data set on 786-0 [14] was above 250 mg/L each time. Moreover, the GI50 with MCF7 [10] stood at 110 mg/L (≈ 286 µM); in [15], 21.7 mg/L (≈ 56.3 µM). The same compound showed an LC50 in the data set on HaCaT [13] of 24.6 mg/L (≈ 63.8 µM).

As for `CCCCCCCCCCCCCCCCCC(=O)N[C@@H](C)c1ccccc1`, the TGI (in the data set on NCI/ADR-RES [2]; in the data set on MCF7 [3]; in data set [4]; in data set [6]; with NCI-H460 [7]; in the data set with U-251 [9]) was above 250 mg/L each time. Moreover, the TGI with HaCaT [12] and in the data set with 786-0 [14] was above 250 mg/L each time. In the data set on HaCaT [13], the LC50 stood at 69.5 mg/L (≈ 179 µM).

Take `CCCCC/C=C\C/C=C\CCCCCCCC(=O)N[C@@H](C)c1ccccc1`: the GI50 worked out at 3.2 mg/L (≈ 8.34 µM) in the data set with 786-0 [1]; 3 mg/L (≈ 7.82 µM) in the data set on NCI/ADR-RES [5]; 0.7 mg/L (≈ 1.82 µM) in the data set with U-251 [8]; 5.3 mg/L (≈ 13.8 µM) with MCF7 [10]; 6.8 mg/L (≈ 17.7 µM) in data set [11]; 3.5 mg/L (≈ 9.12 µM) in data set [15]. Moreover, the GI50 with NCI-H460 [16] turned out to be 6.1 mg/L (≈ 15.9 µM). In addition, the concentration for total growth inhibition (TGI) with NCI/ADR-RES [2] is 16.4 mg/L (≈ 42.8 µM); with MCF7 [3], 38.6 mg/L (≈ 101 µM); in data set [4], 20 mg/L (≈ 52.1 µM); in data set [6] it was 7.7 mg/L (≈ 20.1 µM); with NCI-H460 [7], 38.9 mg/L (≈ 101 µM); in the data set on U-251 [9] it was 5.1 mg/L (≈ 13.3 µM). The TGI in the data set with HaCaT [12] was 77.2 mg/L (≈ 201 µM); in the data set on 786-0 [14] it was 7.7 mg/L (≈ 20.1 µM). The compound further came in with an LC50 in the data set with HaCaT [13] of 1.3 mg/L (≈ 3.39 µM).

For `CCCCCCCCCCCCCCCC(=O)N1CCCC1`, the GI50 with 786-0 [1] is 5.5 mg/L (≈ 17.8 µM); in the data set with NCI/ADR-RES [5], 4.6 mg/L (≈ 14.9 µM); in the data set with U-251 [8] it was 4.6 mg/L (≈ 14.9 µM); in the data set on MCF7 [10] it was 4.6 mg/L (≈ 14.9 µM); in [11] it was 4.7 mg/L (≈ 15.2 µM); in data set [15], 6.3 mg/L (≈ 20.4 µM). The GI50 in the data set on NCI-H460 [16] came out at 5.9 mg/L (≈ 19.1 µM). In addition, the TGI with NCI/ADR-RES [2] is 30 mg/L (≈ 96.9 µM); in the data set with MCF7 [3], 13.2 mg/L (≈ 42.6 µM); in data set [4], 22.9 mg/L (≈ 74 µM); in [6] it was 12.2 mg/L (≈ 39.4 µM); in the data set with NCI-H460 [7] it was 33.5 mg/L (≈ 108 µM); with U-251 [9], 11.4 mg/L (≈ 36.8 µM). In addition, the TGI amounted to 12.9 mg/L (≈ 41.7 µM) in the data set on HaCaT [12] and 16.1 mg/L (≈ 52 µM) in the data set with 786-0 [14]. For the same compound, the LC50 in the data set on HaCaT [13] was 4.8 mg/L (≈ 15.5 µM).

For the compound `CCCCCCCCCCCCCCCCCC(=O)NCCO` [N-(2-HYDROXYETHYL)STEARAMIDE], the TGI (with NCI/ADR-RES [2]; in the data set on MCF7 [3]; in [4]; in data set [6]; with NCI-H460 [7]; in the data set with U-251 [9]) was above 250 mg/L in each case. The TGI in the data set on HaCaT [12] and in the data set on 786-0 [14] was above 250 mg/L throughout. Further, the GI50 worked out at 158 mg/L (≈ 481 µM) in the data set with NCI/ADR-RES [5]; 117 mg/L (≈ 357 µM) in the data set with U-251 [8]; 130 mg/L (≈ 395 µM) with MCF7 [10]; 75.6 mg/L (≈ 231 µM) in [11]; 158 mg/L (≈ 481 µM) in data set [15]. Also, in the data set with HaCaT [13], the LC50 came to 117.7 mg/L (≈ 359 µM).

On to `CCCCCCCCCCCCCCCC(=O)NCc1ccccc1`, for which the TGI (in the data set on NCI/ADR-RES [2]; in the data set with MCF7 [3]; in data set [4]; in [6]; in the data set with NCI-H460 [7]; with U-251 [9]) was above 250 mg/L in each case. Also, the TGI in the data set on HaCaT [12] and in the data set on 786-0 [14] was above 250 mg/L throughout.

(Values after ChEMBL document CHEMBL3392966, “Antiproliferative activity of synthetic fatty acid amides from renewable resources” (Bioorg Med Chem, 2015).)
